Experimental findings from ChEMBL document CHEMBL1921792, “Synthesis and anticonvulsant activity of trans- and cis-2-(2,6-dimethylphenoxy)-N-(2- or 4-hydroxycyclohexyl)acetamides and their amine analogs” (Bioorg Med Chem, 2011) are described below.

For assay [1], the system named is Mus musculus. In words: Anticonvulsant activity in mouse assessed as protection against maximal electric shock-induced seizures at 130 mg/kg, ip after 0.5 hrs. Format: functional, organism-based. Details: dose 130 mg/kg. A digest of the protocol:
(§1)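 Time-to-peak-effect assay: MES protection read at 0.25–4 h after dosing. Mice ip (60–130 mg/kg), rats po (15 or 30 mg/kg) or ip (30 mg/kg). Groups of 4–8; result is protected/tested.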

For assay [2], the system named is Mus musculus. Nature of the assay: Anticonvulsant activity against subcutaneous pentylenetetrazole-induced seizures in mouse at 30 mg/kg, ip after 4 hrs. The arrangement: dose 30 mg/kg. It is filed as functional, organism-based. In short, it runs like this:
(§2)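 Phase I screen in mice. Compound given ip as a suspension in 0.5% methylcellulose, read at 30 min and 4 h. Pentylenetetrazole 85 mg/kg in 0.9% NaCl was injected sc into the posterior midline and animals watched ≥30 min. Protection meant no clonic spasm lasting ≥5 s. Groups of 1–8 animals; result is protected/tested.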

For assay [3], the system named is Mus musculus. Nature of the assay: Anticonvulsant activity against subcutaneous pentylenetetrazole-induced seizures in mouse at 100 mg/kg, ip after 4 hrs. Format: functional, organism-based. Details: dose 100 mg/kg. In short, it runs like this: as §2
Assay [4] has as its system Mus musculus. Nature of the assay: Anticonvulsant activity in mouse assessed as protection against maximal electric shock-induced seizures at 90 mg/kg, ip after 0.25 hrs. Format: functional, organism-based. Details: dose 90 mg/kg. In short, it runs like this: as §1
Assay [5] concerns Mus musculus. Nature of the assay: Anticonvulsant activity against subcutaneous pentylenetetrazole-induced seizures in mouse at 30 mg/kg, ip after 0.5 hrs. Format: functional, organism-based. The arrangement: dose 30 mg/kg. A digest of the protocol:
as §2

For assay [6], the system named is Mus musculus. In words: Anticonvulsant activity in mouse assessed as protection against maximal electric shock-induced seizures at 130 mg/kg, ip after 2 hrs. Format: functional, organism-based. Details: dose 130 mg/kg. In short, it runs like this: as §1
Assay [7] deals with Rattus norvegicus. In words: Anticonvulsant activity in rat assessed as protection against maximal electric shock-induced seizures at 30 mg/kg, po after 0.25 hrs. It is filed as functional, organism-based. Details: dose 30 mg/kg. In short, it runs like this: (§3)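 MES test in rats dosed orally at 30 mg/kg as a suspension in 0.5% methylcellulose, read at 0.25–4 h. Four rats per time point; result is protected/tested.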

In assay [8] the test system is Mus musculus. Nature of the assay: Anticonvulsant activity against subcutaneous pentylenetetrazole-induced seizures in mouse at 300 mg/kg, ip after 0.5 hrs. It is filed as functional, organism-based. The arrangement: dose 300 mg/kg. In short, it runs like this:
as §2

Assay [9] deals with Rattus norvegicus. Nature of the assay: Anticonvulsant activity in fully kindled rat hippocampus assessed as protection against focal seizures at 100 mg/kg, ip after 45 mins. It is filed as functional, organism-based. The arrangement: dose 100 mg/kg. In short, it runs like this: (§4)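 Rat hippocampus kindled with 50 Hz AC, […] for 1 s, every 0.5 h for 6 h, every other day for 10 days (60 cycles), reaching Racine stage 5. Compound 100 mg/kg ip; seizures re-induced at 15–135 min. Racine score below 3 counts as protection.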

For assay [10], the system named is N1E-115. In words: Blockade of voltage-gated sodium channel in mouse N1E-115 cells assessed as stimulation at 100 umol at -60 mV holding potential by whole-cell patch clamp electrophysiological assay relative to control. Format: cell-based. Background: The patch-clamp technique gives a direct electrical read-out from membranes.
Assay [11] has as its system N1E-115. Nature of the assay: Blockade of voltage-gated sodium channel in mouse N1E-115 cells assessed as stimulation at 100 umol at -90 mV holding potential by whole-cell patch clamp electrophysiological assay relative to control. It is filed as cell-based. A digest of the protocol: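 Whole-cell patch clamp with borosilicate glass electrodes on single cultured N1E-115 neuroblastoma cells. Compound at 100 µmol, holding potential -90 mV. Voltage-dependent sodium current expressed as % of control stimulation (no compound). Results from 5–8 cells averaged with SEM; significance by Student's t-test.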

Assay [12] deals with Mus musculus. Nature of the assay: Anticonvulsant activity in mouse assessed as protection against maximal electric shock-induced seizures at 130 mg/kg, ip after 0.25 hrs. It is filed as functional, organism-based. The arrangement: dose 130 mg/kg. A digest of the protocol:
as §1

For assay [13], the system named is Mus musculus. In words: Anticonvulsant activity in mouse assessed as protection against maximal electric shock-induced seizures at 30 mg/kg, ip after 4 hrs. Format: functional, organism-based. Details: dose 30 mg/kg. In short, it runs like this: (§5)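 Phase I maximal electroshock screen in mice. Compound given ip as a suspension in 0.5% methylcellulose at 30, 100 or 300 mg/kg, tested at 30 min and 4 h. Small groups (1–8); result is number protected/number tested.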

In assay [14] the test system is Mus musculus. In words: Anticonvulsant activity in mouse assessed as protection against maximal electric shock-induced seizures at 130 mg/kg, ip after 4 hrs. Format: functional, organism-based. The arrangement: dose 130 mg/kg. In short, it runs like this: as §1
In assay [15] the test system is Rattus norvegicus. Nature of the assay: Anticonvulsant activity in rat assessed as protection against maximal electric shock-induced seizures at 30 mg/kg, po after 0.5 hrs. It is filed as functional, organism-based. Details: dose 30 mg/kg. In short, it runs like this:
as §3

In assay [16] the test system is Mus musculus. In words: Anticonvulsant activity in mouse assessed as protection against maximal electric shock-induced seizures at 100 mg/kg, ip after 4 hrs. The arrangement: dose 100 mg/kg. Format: functional, organism-based. A digest of the protocol: as §5
The species entered for assay [17] is Mus musculus. Nature of the assay: Activation of NMDA receptor in mouse cortical neurons assessed as potentiation of NMDA/glycine-induced effect at 100 umol at -70 mV holding potential by whole-cell patch clamp electrophysiological assay relative to control. A digest of the protocol:
(§6)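 Whole-cell patch clamp on primary cultured murine cortical neurons, borosilicate glass electrodes. Responses to GABA, NMDA or kainate were recorded with the compound present, as % of control stimulation. Compound at 100 µmol, holding potential -70 mV. Significance p < 0.05.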

Assay [18] is filed under the species Mus musculus. Nature of the assay: Activation of GABA receptor in mouse cortical neurons assessed as potentiation of GABA-induced effect at 100 umol at -70 mV holding potential by whole-cell patch clamp electrophysiological assay relative to control. A digest of the protocol:
as §6

Assay [19] has as its system Rattus norvegicus. Nature of the assay: Anticonvulsant activity in fully kindled rat hippocampus assessed as protection against focal seizures at 100 mg/kg, ip after 15 mins. Format: functional, organism-based. Details: dose 100 mg/kg. In short, it runs like this:
as §4

The subject of assay [20] is Mus musculus. In words: Anticonvulsant activity in mouse assessed as protection against maximal electric shock-induced seizures at 300 mg/kg, ip after 4 hrs. Format: functional, organism-based. The arrangement: dose 300 mg/kg. A digest of the protocol:
as §5

Assay [21] has as its system Mus musculus. Nature of the assay: Anticonvulsant activity against subcutaneous pentylenetetrazole-induced seizures in mouse assessed as increase in tonic threshold at 106 mg/kg, ip by threshold tonic extension test. Format: functional, organism-based. The arrangement: dose 106 mg/kg. In short, it runs like this:
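Threshold tonic extension test in mice. The compound was given ip, then pentylenetetrazol was infused until the first twitch and the first clonus. PTZ dose was calculated from the infusion speed. Mean of 8 animals ± S.E.M.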

For assay [22], the system named is Mus musculus. In words: Anticonvulsant activity in mouse assessed as protection against maximal electric shock-induced seizures at 30 mg/kg, ip after 0.5 hrs. Format: functional, organism-based. Details: dose 30 mg/kg. In short, it runs like this: as §5
The species entered for assay [23] is Mus musculus. In words: Activation of kainate receptor in mouse cortical neurons assessed as potentiation of kainate-induced effect at 100 umol at -70 mV holding potential by whole-cell patch clamp electrophysiological assay relative to control. In short, it runs like this:
as §6

Assay [24] relates to Mus musculus. In words: Anticonvulsant activity in mouse assessed as protection against maximal electric shock-induced seizures at 100 mg/kg, ip after 0.5 hrs. It is filed as functional, organism-based. The arrangement: dose 100 mg/kg. A digest of the protocol: as §5
Assay [25] concerns Rattus norvegicus. Nature of the assay: Anticonvulsant activity in rat assessed as protection against maximal electric shock-induced seizures at 30 mg/kg, po after 4 hrs. Format: functional, organism-based. The arrangement: dose 30 mg/kg. In short, it runs like this: as §3
Assay [26] concerns Mus musculus. In words: Anticonvulsant activity against subcutaneous pentylenetetrazole-induced seizures in mouse at 100 mg/kg, ip after 0.5 hrs. Details: dose 100 mg/kg. It is filed as functional, organism-based. In short, it runs like this:
as §2

In assay [27] the test system is Mus musculus. Nature of the assay: Anticonvulsant activity in mouse assessed as protection against maximal electric shock-induced seizures at 300 mg/kg, ip after 0.5 hrs. It is filed as functional, organism-based. Details: dose 300 mg/kg. A digest of the protocol: as §5
In assay [28] the test system is Rattus norvegicus. Nature of the assay: Anticonvulsant activity in rat assessed as protection against maximal electric shock-induced seizures at 30 mg/kg, po after 1 hr. Details: dose 30 mg/kg. Format: functional, organism-based. In short, it runs like this:
as §3

The test system of assay [29] is Rattus norvegicus. In words: Anticonvulsant activity in rat assessed as protection against maximal electric shock-induced seizures at 30 mg/kg, po after 2 hrs. It is filed as functional, organism-based. Details: dose 30 mg/kg. A digest of the protocol:
as §3

In assay [30] the test system is Mus musculus. In words: Anticonvulsant activity against subcutaneous pentylenetetrazole-induced seizures in mouse at 300 mg/kg, ip after 4 hrs. Details: dose 300 mg/kg. Format: functional, organism-based. A digest of the protocol:
as §2

Active and inactive are the calls of the source.

Regarding `Cc1cccc(C)c1OCC(=O)NC1CCCCC1O` (racemic; 1), the outcome in the assay on Mus musculus [1], in the assay with Mus musculus [4], in the assay on Rattus norvegicus [7], in the assay on Mus musculus [8], in the assay with Rattus norvegicus [9] and with Mus musculus [12] was Active. Further, the outcome with Rattus norvegicus [15], with Rattus norvegicus [19] and in the assay with Mus musculus [21] was Active. Besides, the result with Mus musculus [2], with Mus musculus [3], with Mus musculus [5], in the assay on Mus musculus [6], in the assay on Mus musculus [13] and with Mus musculus [14] was inactive. Moreover, the result in the assay on Mus musculus [16], in the assay with Mus musculus [20] and in the assay with Mus musculus [22] was inactive. Moreover, the Activity in the assay on N1E-115 [10] worked out at 39%; in the assay on N1E-115 [11], 85%; in the assay listed under Mus musculus [17] it was 104%; in the assay filed under Mus musculus [18], 179%; in the assay filed under Mus musculus [23], 98%.

As for `Cc1cccc(C)c1OCC(=O)NC1CCCCC1O` (racemic; 4), the result with Mus musculus [2], in the assay on Mus musculus [3], in the assay on Mus musculus [24], with Mus musculus [5], in the assay on Mus musculus [8] and with Rattus norvegicus [25] was inactive. The result in the assay with Mus musculus [13], in the assay with Mus musculus [26], with Rattus norvegicus [15], with Mus musculus [16], in the assay on Rattus norvegicus [28] and in the assay on Rattus norvegicus [29] was inactive. Further, the outcome in the assay on Mus musculus [20], in the assay on Mus musculus [22] and in the assay with Mus musculus [30] was inactive. For the same molecule, the result in the assay on Mus musculus [27] was Active.
